ChEMBL document CHEMBL1127568, “A new series of PDGF receptor tyrosine kinase inhibitors: 3-substituted quinoline derivatives” (J Med Chem, 1994)

How the values were obtained:
[1] = target: T1, Platelet-derived growth factor receptor (Homo sapiens, UniProt P09619+P16234); assay: Inhibition of human PDGF receptor phosphorylation; 0.1-0.8; format: protein-complex assay
Summary of the method: (§1)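 PDGF receptor from NIH 3T3 cell lysates (cells made quiescent 24 h in 0.5% calf serum), stimulated with 10 ng/mL PDGF for 30 min at 4 °C and immunoprecipitated on Protein A beads. Each compound ran in at least two dose-response assays.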

[2] = target: Epidermal growth factor receptor (Homo sapiens, UniProt P00533); assay: Concentration required to inhibit phosphorylation of isolated human epidermal growth factor tyrosine kinase receptor by 50%
Sequence of Epidermal growth factor receptor (P00533 whole entry): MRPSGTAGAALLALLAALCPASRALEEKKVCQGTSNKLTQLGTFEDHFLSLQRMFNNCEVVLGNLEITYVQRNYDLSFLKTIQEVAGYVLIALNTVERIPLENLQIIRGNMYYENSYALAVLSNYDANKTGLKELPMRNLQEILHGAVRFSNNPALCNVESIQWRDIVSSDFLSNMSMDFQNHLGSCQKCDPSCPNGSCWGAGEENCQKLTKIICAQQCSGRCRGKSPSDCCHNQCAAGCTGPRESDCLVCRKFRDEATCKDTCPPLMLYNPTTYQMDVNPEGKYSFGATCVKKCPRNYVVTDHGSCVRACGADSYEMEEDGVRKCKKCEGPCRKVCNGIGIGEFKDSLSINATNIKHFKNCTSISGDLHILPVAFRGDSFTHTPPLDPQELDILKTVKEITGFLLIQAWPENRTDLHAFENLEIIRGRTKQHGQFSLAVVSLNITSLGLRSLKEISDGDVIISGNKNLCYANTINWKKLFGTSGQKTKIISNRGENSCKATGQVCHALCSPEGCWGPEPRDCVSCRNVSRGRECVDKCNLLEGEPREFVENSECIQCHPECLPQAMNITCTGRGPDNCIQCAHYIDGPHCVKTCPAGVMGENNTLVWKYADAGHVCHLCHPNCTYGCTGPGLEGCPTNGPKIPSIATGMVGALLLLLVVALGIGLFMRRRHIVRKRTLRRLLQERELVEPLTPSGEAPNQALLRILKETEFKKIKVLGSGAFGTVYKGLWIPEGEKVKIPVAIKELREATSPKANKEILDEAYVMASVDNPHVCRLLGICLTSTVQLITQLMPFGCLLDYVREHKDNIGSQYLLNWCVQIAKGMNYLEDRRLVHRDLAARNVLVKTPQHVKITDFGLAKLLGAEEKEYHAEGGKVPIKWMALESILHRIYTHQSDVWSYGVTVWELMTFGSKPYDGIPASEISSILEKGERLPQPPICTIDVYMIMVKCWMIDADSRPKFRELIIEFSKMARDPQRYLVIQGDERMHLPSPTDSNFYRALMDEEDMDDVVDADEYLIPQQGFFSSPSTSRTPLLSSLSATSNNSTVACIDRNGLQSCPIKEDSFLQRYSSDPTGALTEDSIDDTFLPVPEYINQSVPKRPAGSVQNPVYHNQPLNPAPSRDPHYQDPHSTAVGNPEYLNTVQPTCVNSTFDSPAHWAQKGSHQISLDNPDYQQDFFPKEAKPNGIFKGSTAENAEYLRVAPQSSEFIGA

[3] = target: T1, Platelet-derived growth factor receptor; assay: Inhibition of human PDGF receptor phosphorylation; 1-2; format: protein-complex assay; summary of the method: as §1
[4] = target: T1, Platelet-derived growth factor receptor; assay: Inhibition of human PDGF receptor phosphorylation; 0.1-0.25; format: protein-complex assay; summary of the method: as §1
[5] = target: T1, Platelet-derived growth factor receptor; assay: Inhibition of human PDGF receptor phosphorylation; 0.1-0.6; format: protein-complex assay
Summary of the method: (§2)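 Receptor from quiescent NIH 3T3 cell lysates (24 h in 0.5% calf serum before lysis), stimulated with 10 ng/mL PDGF for 30 min at 4 °C, then immunoprecipitated with anti-PDGF receptor antibody on Protein A beads. Compound pre-incubated 10 min at 4 °C in 50 mM Tris, 10 mM MnCl2, pH 7.5. At least two dose-response assays per compound.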

[6] = target: T1, Platelet-derived growth factor receptor; assay: Inhibition of human PDGF receptor phosphorylation; 1-7; format: protein-complex assay
[7] = target: T1, Platelet-derived growth factor receptor; assay: Inhibition of human PDGF receptor phosphorylation; 2-8; format: protein-complex assay; summary of the method: as §1
[8] = target: T1, Platelet-derived growth factor receptor; assay: Inhibition of human PDGF receptor phosphorylation; 0.003-0.005; format: protein-complex assay
[9] = target: T1, Platelet-derived growth factor receptor; assay: Inhibition of human PDGF receptor phosphorylation; 0.1-0.2; format: protein-complex assay; summary of the method: as §1
[10] = target: T1, Platelet-derived growth factor receptor; assay: Inhibition of human PDGF receptor phosphorylation; 0.02-0.04; format: protein-complex assay; summary of the method: as §1
[11] = target: T1, Platelet-derived growth factor receptor; assay: Inhibition of human PDGF receptor phosphorylation; 0.3-0.5; format: protein-complex assay; summary of the method: as §1
[12] = target: T1, Platelet-derived growth factor receptor; assay: Inhibition of human PDGF receptor phosphorylation; 0.5-2; format: protein-complex assay
[13] = target: T1, Platelet-derived growth factor receptor; assay: Inhibition of human PDGF receptor phosphorylation; 0.04-0.07; format: protein-complex assay; summary of the method: as §2
[14] = target: T1, Platelet-derived growth factor receptor; assay: Inhibition of isolated human PDGF receptor phosphorylation; format: protein-complex assay
[15] = target: T1, Platelet-derived growth factor receptor; assay: Inhibition of human PDGF receptor phosphorylation; 0.02-0.05; format: protein-complex assay; summary of the method: as §1
[16] = target: T1, Platelet-derived growth factor receptor; assay: Inhibition of human PDGF receptor phosphorylation; 0.07-0.15; format: protein-complex assay
[17] = target: T1, Platelet-derived growth factor receptor; assay: Inhibition of human PDGF receptor phosphorylation; 0.001-0.005; format: protein-complex assay; summary of the method: as §1
[18] = target: T1, Platelet-derived growth factor receptor; assay: Inhibition of human PDGF receptor phosphorylation; 0.2-0.4; format: protein-complex assay; summary of the method: as §1
[19] = target: T1, Platelet-derived growth factor receptor; assay: Inhibition of human PDGF receptor phosphorylation; 0.015-0.03; format: protein-complex assay; summary of the method: as §1
[20] = target: T1, Platelet-derived growth factor receptor; assay: Inhibition of human PDGF receptor phosphorylation; 0.04-0.08; format: protein-complex assay; summary of the method: as §1
[21] = target: T1, Platelet-derived growth factor receptor; assay: Inhibition of human PDGF receptor phosphorylation; 0.035-0.06; format: protein-complex assay; summary of the method: as §1
[22] = target: T1, Platelet-derived growth factor receptor; assay: Inhibition of human PDGF receptor phosphorylation; 0.5-3; format: protein-complex assay
[23] = target: T1, Platelet-derived growth factor receptor; assay: Concentration required to inhibit phosphorylation of isolated human PDGF receptor by 50%; 0.3-1; format: protein-complex assay; summary of the method: as §1
[24] = target: T1, Platelet-derived growth factor receptor; assay: Inhibition of human PDGF receptor phosphorylation; 0.2-0.8; format: protein-complex assay; summary of the method: as §2
[25] = target: T1, Platelet-derived growth factor receptor; assay: Inhibition of human PDGF receptor phosphorylation; 0.008-0.07; format: protein-complex assay
[26] = target: T1, Platelet-derived growth factor receptor; assay: Inhibition of human PDGF receptor phosphorylation; 6-10; format: protein-complex assay

Row | Structure (SMILES) | IC50 [2] [nM] | other results
1 | COc1cc2cc(-c3cccnc3)cnc2cc1OC | > 25000 | IC50 [1]: 800 nM
2 | Clc1cc2cc(-c3ccsc3)cnc2cc1Cl | > 20000 | IC50 [3]: 2000 nM
3 | COc1ccc(-c2cnc3cc(OC)c(OC)cc3c2)s1 | > 20000 | IC50 [4]: 250 nM
4 | COc1cc2cc(-c3c[nH]c4ccccc34)cnc2cc1OC | > 20000 | IC50 [5]: 600 nM
5 | COc1cc2cc(-c3ccc(Cl)c(Cl)c3)cnc2cc1OC | > 20000 | IC50 [6]: 7000 nM
6 | c1ccc2ncc(-c3c[nH]c4ccccc34)cc2c1 | > 20000 | IC50 [7]: 8000 nM
7 | COc1ccc(-c2cnc3cc(OC)c(OC)cc3c2)cc1F | > 20000 | IC50 [8]: 5 nM
8 | C(=C\c1cnc2ccccc2c1)/c1ccccc1 | > 20000 | IC50 [9]: 200 nM
9 | COc1cc2cc(C3=CCCC3)cnc2cc1OC | > 20000 | IC50 [10]: 40 nM
10 | COc1cc2cc(CCC3CCCCC3)cnc2cc1OC | > 20000 | IC50 [11]: 500 nM
11 | COc1cc2cc(-c3ccc(C)cc3)cnc2cc1OC | > 20000 | IC50 [12]: 2000 nM
12 | COc1cc2cc(OCc3ccccc3)cnc2cc1OC | > 20000 | IC50 [13]: 70 nM
13 | COc1cc2cc(-c3ccc(-c4ccccc4)cc3)cnc2cc1OC | > 20000 | IC50 [14]: > 50000 nM
14 | COc1cc2cc(-c3cc(OC)c(OC)c(OC)c3)cnc2cc1OC | > 20000 | IC50 [14]: > 50000 nM
15 | COc1ccc2cc(-c3c[nH]c4ccccc34)cnc2c1OC | > 20000 | IC50 [14]: > 50000 nM
16 | COc1cc2cc(O)cnc2cc1OC | > 20000 | IC50 [14]: ≥ 20000 nM

Row | Structure (SMILES) | IC50 [2] [nM] | other results
17 | COc1cc2cc(C#Cc3ccccc3)cnc2cc1OC | > 20000 | IC50 [15]: 50 nM
18 | COc1ccc(-c2cnc3cc(OC)c(OC)cc3c2)c(OC)c1 | > 20000 | IC50 [14]: > 50000 nM
19 | COc1cc2cc(N)cnc2cc1OC | > 20000 | IC50 [14]: > 50000 nM
20 | COc1cc2cc(-c3ccc([N+](=O)[O-])cc3)cnc2cc1OC | > 20000 | IC50 [16]: 150 nM
21 | Cc1cc(C)c2cc(-c3ccsc3)cnc2c1 | > 20000 | IC50 [17]: 5 nM
22 | COc1cc2cc(-c3cc(F)c(OC)c(F)c3)cnc2cc1OC | > 20000 | IC50 [18]: 400 nM
23 | COc1cc2cc(-c3ccc(=O)[nH]c3)cnc2cc1OC | > 20000 | IC50 [19]: 30 nM
24 | COc1cc2cc(-c3cccs3)cnc2cc1OC | > 20000 | IC50 [20]: 80 nM
25 | COc1cc2cc(-c3ccc(F)cc3)cnc2cc1OC | > 20000 | IC50 [21]: 60 nM
26 | COc1ccc(/C=C(\C#N)c2cccnc2)cc1OC | 700 | IC50 [22]: 3000 nM
27 | COc1cc2cc(C#CC3CCCCC3)cnc2cc1OC | > 20000 | IC50 [23]: 1000 nM
28 | COc1ccc(CCc2cnc3cc(OC)c(OC)cc3c2)cc1 | > 20000 | IC50 [24]: 800 nM
29 | COc1cc2cc(-c3ccccc3)cnc2cc1OC | > 20000 | IC50 [16]: 150 nM
30 | COc1ccc(-c2cnc3cc(OC)c(OC)cc3c2)cn1 | > 20000 | IC50 [25]: 70 nM
31 | Oc1cc2cc(-c3cccnc3)cnc2cc1O | 500 | IC50 [26]: 10000 nM
32 | COc1cc2cc([N+](=O)[O-])cnc2cc1OC | > 20000 | IC50 [14]: > 50000 nM
